The subject of data set [1] is PC-12. Put plainly: Protection against H2O2-induced cell injury in rat PC12 cells assessed as cell viability at 10 uM preincubated for 2 hrs followed by H2O2 addition measured after 24 hrs by MTT assay (reference value: 46.5%). The format is functional. To be noted: read-out: Activity. In a few lines:
(§1)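 PC12 cells were injured with 100 μM H2O2. Viability was measured by MTT reduction and compared with untreated control and with the H2O2-only group.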
On the technique in general: Tetrazolium assays rely on reduction of a dye to a coloured formazan, in cell work by metabolically active cells.

Data set [2] can be described thus: Metal chelating activity assessed as compound-Fe2+ complex formation at 37.5 uM after 30 mins by UV-Visible spectrophotometric method.
In data set [3] the target is Cholinesterase (Equus caballus, UniProt P81908). The format is ADME.
Data set [4] concerns the target Acetylcholinesterase (Electrophorus electricus) (UniProt O42275). Conditions: 0.5 to 2 uM.
Data set [5] concerns the target T1, Amine oxidase [flavin-containing] B (Homo sapiens, UniProt P27338).
T1 sequence (P27338 whole entry): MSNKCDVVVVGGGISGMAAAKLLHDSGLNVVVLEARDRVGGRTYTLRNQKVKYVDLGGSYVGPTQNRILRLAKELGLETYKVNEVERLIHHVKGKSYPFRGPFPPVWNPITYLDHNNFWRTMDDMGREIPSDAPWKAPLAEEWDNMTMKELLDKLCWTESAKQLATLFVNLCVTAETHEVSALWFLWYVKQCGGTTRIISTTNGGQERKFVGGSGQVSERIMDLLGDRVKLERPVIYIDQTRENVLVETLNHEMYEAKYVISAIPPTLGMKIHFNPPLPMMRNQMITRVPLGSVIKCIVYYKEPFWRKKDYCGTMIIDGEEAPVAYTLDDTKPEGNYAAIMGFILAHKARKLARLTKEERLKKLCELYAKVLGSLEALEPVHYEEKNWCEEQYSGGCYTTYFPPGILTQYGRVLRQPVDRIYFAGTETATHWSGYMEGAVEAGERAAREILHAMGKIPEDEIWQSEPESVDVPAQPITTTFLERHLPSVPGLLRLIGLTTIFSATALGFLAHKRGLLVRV

Data set [6] can be described thus: Metal chelating activity assessed as compound-Al3+ complex formation at 37.5 uM after 30 mins by UV-Visible spectrophotometric method.
Data set [7] in a line: Selectivity index, ratio of IC50 for equine serum BuChE to IC50 for electric eel AChE. In a few lines: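 IC50 values for E. electricus AChE and equine serum BuChE came from a modified Ellman assay, each the mean of three independent experiments run in triplicate. The selectivity index is the ratio of the two IC50 values.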
Data set [8] has as its system PC-12. Description: Protection against H2O2-induced cell injury in rat PC12 cells assessed as cell viability at 1 uM preincubated for 2 hrs followed by H2O2 addition measured after 24 hrs by MTT assay (reference value: 46.5%). Format: functional. To be noted: read-out: Activity. Put shortly:
as §1

A short description of data set [9]: Antioxidant activity assessed as trolox equivalent of […]-induced radical scavenging activity measured every minute for 90 mins by ORAC fluorescein assay. The format is functional. In a few lines: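 Measured by the ORAC-FL fluorescein method. Values are given as μM Trolox equivalent per μM of test compound.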
For data set [10], the system named is PC-12. Description: Protection against H2O2-induced cell injury in rat PC12 cells assessed as cell viability preincubated for 2 hrs followed by H2O2 addition measured after 24 hrs by MTT assay. The format is functional, cell-based. Put shortly: as §1
Data set [11] has as its target T2, Amine oxidase [flavin-containing] A (Homo sapiens, UniProt P21397).
T2 sequence (P21397 whole entry): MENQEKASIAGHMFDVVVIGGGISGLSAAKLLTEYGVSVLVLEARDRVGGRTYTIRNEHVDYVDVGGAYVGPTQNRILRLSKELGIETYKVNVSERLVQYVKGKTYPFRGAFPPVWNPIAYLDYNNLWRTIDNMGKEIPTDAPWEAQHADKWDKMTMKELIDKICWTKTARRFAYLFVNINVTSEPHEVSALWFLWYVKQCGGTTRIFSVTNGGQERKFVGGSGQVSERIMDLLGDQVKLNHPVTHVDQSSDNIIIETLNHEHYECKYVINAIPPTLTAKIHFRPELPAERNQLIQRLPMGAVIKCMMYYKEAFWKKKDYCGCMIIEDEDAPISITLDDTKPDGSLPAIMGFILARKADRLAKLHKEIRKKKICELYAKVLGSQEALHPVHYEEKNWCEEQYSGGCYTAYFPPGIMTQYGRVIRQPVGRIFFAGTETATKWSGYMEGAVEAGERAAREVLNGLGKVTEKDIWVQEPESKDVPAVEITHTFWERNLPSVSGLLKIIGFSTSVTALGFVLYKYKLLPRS
Description: Inhibition of recombinant human MAO-A at 10 uM using kynuramine as substrate after 30 mins by fluorescence method relative to control. To be noted: 0.5 h.

Data set [12] is described as follows: Metal chelating activity assessed as mole fraction of compound required to show 1:1 stoichiometry for Cu2+-compound complex at 37.5 uM after 30 mins by UV-Visible spectrophotometric method.
Data set [13] can be described thus: Effective permeability of the compound by PAMPA. The format is physicochemical. Conditions: read-out: Peff. On the technique in general: PAMPA measures passive passage across an artificial lipid membrane.
Data set [14] is described as follows: Metal chelating activity assessed as compound-Zn2+ complex formation at 37.5 uM after 30 mins by UV-Visible spectrophotometric method.
The nature of data set [15]: Metal chelating activity assessed as compound-Cu2+ complex formation by measuring red shift at 37.5 uM after 30 mins by UV-Visible spectrophotometric method.
Data set [16] deals with Acetylcholinesterase (Electrophorus electricus, UniProt O42275). Description: Inhibition of electric eel AChE using acetylthiocholine as substrate incubated for 15 mins by Ellman's method. Background: Ellman's reagent forms a yellow product with free thiols.

Experimental findings from ChEMBL document CHEMBL4043276, “Design, synthesis and biological evaluation of 2-acetyl-5-O-(amino-alkyl)phenol derivatives as multifunctional agents for the treatment of Alzheimer's disease” (Bioorg Med Chem Lett, 2017) are described below.

Activity calls are given as the source filed them. The calls are words filed in the database; no cut-off is given here.

In general, IC50 refers to the point on the concentration scale where inhibition reaches its midpoint. As a reminder, the inhibition is the drop in the measured response relative to a control, in per cent.

Cholinesterase, sequence (P81908 whole entry): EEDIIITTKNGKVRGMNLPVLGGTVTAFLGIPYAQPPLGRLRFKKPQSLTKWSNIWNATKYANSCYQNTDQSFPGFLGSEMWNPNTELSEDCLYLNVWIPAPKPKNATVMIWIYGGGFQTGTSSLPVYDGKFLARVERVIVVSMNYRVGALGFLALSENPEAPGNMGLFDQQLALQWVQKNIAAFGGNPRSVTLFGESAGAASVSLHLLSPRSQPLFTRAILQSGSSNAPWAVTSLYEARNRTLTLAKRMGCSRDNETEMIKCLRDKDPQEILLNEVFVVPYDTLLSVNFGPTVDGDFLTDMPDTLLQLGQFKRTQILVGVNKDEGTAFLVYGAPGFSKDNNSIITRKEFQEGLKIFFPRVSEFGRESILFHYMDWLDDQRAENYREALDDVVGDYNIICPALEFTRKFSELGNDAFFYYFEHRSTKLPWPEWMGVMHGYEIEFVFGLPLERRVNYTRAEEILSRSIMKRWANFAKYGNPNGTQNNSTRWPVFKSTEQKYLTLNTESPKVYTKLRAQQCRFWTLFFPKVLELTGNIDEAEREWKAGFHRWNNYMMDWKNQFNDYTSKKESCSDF
Acetylcholinesterase (Electrophorus electricus), sequence (O42275 24-633 limits assumed): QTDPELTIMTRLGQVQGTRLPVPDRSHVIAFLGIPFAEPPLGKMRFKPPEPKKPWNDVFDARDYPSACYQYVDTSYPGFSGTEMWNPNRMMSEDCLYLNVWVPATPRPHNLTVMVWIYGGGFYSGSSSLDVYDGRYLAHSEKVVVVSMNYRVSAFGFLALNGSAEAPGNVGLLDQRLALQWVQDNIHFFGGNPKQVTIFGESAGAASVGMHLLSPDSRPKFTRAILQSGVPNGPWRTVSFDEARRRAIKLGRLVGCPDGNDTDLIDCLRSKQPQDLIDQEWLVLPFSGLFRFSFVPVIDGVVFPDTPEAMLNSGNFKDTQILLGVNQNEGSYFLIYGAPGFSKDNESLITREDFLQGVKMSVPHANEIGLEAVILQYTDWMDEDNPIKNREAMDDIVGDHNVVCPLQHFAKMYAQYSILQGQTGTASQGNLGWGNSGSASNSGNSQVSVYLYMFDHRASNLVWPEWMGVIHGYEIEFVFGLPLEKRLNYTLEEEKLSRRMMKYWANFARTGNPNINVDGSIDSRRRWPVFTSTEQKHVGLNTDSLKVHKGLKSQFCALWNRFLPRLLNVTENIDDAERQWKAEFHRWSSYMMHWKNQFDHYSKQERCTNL
Acetylcholinesterase, sequence (O42275 whole entry): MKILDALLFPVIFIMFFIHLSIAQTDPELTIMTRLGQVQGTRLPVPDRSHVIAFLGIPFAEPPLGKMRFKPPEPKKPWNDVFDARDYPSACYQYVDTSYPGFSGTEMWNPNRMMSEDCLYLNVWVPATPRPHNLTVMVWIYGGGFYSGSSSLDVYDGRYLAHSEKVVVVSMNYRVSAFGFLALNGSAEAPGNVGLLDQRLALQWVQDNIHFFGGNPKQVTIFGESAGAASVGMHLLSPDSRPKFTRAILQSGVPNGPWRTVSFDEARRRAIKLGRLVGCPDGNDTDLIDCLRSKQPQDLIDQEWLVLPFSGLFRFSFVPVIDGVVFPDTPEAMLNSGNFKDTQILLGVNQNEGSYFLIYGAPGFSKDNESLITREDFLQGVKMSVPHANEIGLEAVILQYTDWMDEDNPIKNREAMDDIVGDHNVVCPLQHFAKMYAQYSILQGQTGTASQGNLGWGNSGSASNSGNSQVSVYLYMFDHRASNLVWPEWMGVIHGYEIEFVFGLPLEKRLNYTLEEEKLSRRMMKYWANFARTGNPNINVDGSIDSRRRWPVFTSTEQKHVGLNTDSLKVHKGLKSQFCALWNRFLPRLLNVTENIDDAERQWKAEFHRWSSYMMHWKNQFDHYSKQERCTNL

`CC(=O)c1ccc(OCCCN2CCN(Cc3ccccc3)CC2)cc1O`: the viability at 10 µM in [1] stood at 73.3%. Also, the outcome in data set [2], in [6] and in data set [14] was inactive. Besides, the IC50 in data set [3] turned out to be 31.4 µM; in data set [5], 6.8 µM; in data set [16] it was 0.96 µM. Further, the inhibition result in data set [4] is “Active”. In data set [7], the Ratio IC50 came to 32.7. Further, in [8], the viability at 1 µM turned out to be 59.6%. In addition, the figures for the Activity in [9], in data set [10] and in data set [12] were 1.5 equiv, “Dose-dependent effect” and 0.99 molar ratio, respectively. In addition, the inhibition at 10 µM in data set [11] is less than 5%. The Papp in data set [13] worked out at 13.3 ×10⁻⁶ cm/s. The outcome in [15] was Active.
